Screening data deposited in PubChem BioAssay by several laboratories.
An excerpt weighted towards active compounds, which were near 2.3% of everything screened.
CSN deneddyl inh – inhibitors of human CSN-mediated cullin deneddylation; Q92905; Purified CSN, SCF-Nedd8-OG deneddylation, fluorescence polarization; inhibition, % at 12.5 µM; 360,000 compounds, 0.38% hits; AID 651999;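 active = pattern-corrected inhibition above about 35%, with an unprinted fluorescence ratio check between 0.5 and 1.5, limit read from the data, passing the limit was not always enough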
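test system = HEK293T-derived human Csn5 enzyme | amount = 0.24 nM Csn5 enzyme, final concentration | medium = Tris/NaCl/DTT buffer, pH 7.5 | schedule = 90 min reaction at room temperature | signal = FP | evaluation = inhibition of Csn5 cleavage, % | compound dosing = single dose of 12.5 µM compound with 0.25% DMSO | probe or stimulus = 10 nM SCFSkp2-Nedd8OG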
TPT1 inhibitor – blocks Candida albicans tRNA 2'-phosphotransferase; recombinant caTPT1, FP RNA substrate dephosphorylation; 300,000 compounds, 0.81% hits; AID 1962; inhibition, % at 5 µM;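 active = inhibition above the mean of all tested compounds plus 3 SD, set per screening campaign, cut at about 24% in these data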
CRFBP-R2 block – antagonists of CRF-binding protein/CRF-R2 receptor complex | HEK293 CRF-R2/CRF-BP, CRF-induced calcium fluorescence | inhibition, % at 11.8 µM | 350,000 compounds, 0.59% hits;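 active = inhibition of the ligand-induced calcium signal above about 50% at the single tested concentration, limit read from the data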
CRFR2-BP ag – CRF-BP/CRF-R2 complex agonism; HEK293 CRF-R2/CRF-BP, calcium dye fluorescence (FLIPR); percent of saturating CRF peptide response; activation, % at 13.2 µM; 350,000 compounds, 0.46% hits; AID 588473;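 active = activation of at least 50%, plus an integration ratio under a set limit after plate pattern correction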
HNF4A DNA FP – change in binding of human HNF4 alpha to DNA | P41235 | HNF4a-FITC DNA binding, fluorescence polarization, 1 h | activity change, % at 10 µM | 360,000 compounds, 0.3% hits | AID 1224865; in the data active = activity change above about 30%, passing the limit was not always enough
Rpn11 block – inhibitors of human proteasome Rpn11. O00487. human 26S proteasome, Ub4-pepOG fluorescence polarization; 20S core pre-blocked with epoxomicin. calls only at 20 µM. 360,000 compounds, 0.59% hits;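 active = inhibition at 20 µM, scaled to each plate's controls, above about 33%, limit read from the data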
Target sequence (O00487 whole entry, looked up): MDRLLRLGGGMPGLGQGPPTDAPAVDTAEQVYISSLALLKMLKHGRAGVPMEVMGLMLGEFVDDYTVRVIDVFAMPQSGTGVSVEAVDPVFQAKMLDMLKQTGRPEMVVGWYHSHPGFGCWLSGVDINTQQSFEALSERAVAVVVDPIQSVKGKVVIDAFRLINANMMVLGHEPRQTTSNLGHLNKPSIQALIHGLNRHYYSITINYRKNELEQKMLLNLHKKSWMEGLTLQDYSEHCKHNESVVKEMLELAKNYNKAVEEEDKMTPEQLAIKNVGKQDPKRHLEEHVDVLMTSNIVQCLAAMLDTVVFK
Numbers stand for hits; . = inactive; / = not tested or not shown; + = active, no number.

SMILES	CSN deneddyl inh	TPT1 inhibitor	CRFBP-R2 block	CRFR2-BP ag	HNF4A DNA FP	Rpn11 block
CC(O)CNc1ccc([N+](=O)[O-])cc1S(=O)(=O)N1CCOCC1 (stereo not given)	.	.	.	.	.	.
CC(=O)Nc1cc(-c2ccc(N3CCN(C)CC3)cc2)cn2c(-c3ccc(F)c(Cl)c3)cnc12	.	/	/	/	.	.
COC(=O)C1=NN(C(=O)c2cccc(Br)c2)C(O)(c2ccc(Cl)cc2)C1 (stereo not given)	.	.	.	99.1	.	.
CSc1ccccc1C(=O)NCc1ccccc1C	.	.	.	.	.	.
COc1cc(C(=O)Nc2cc(-c3cn4cccnc4n3)ccc2C)cc(OC)c1OC	.	.	.	.	.	.
COc1ccc(-n2c(SCc3nnc(-c4ccccc4)o3)nnc2-c2ccccc2)cc1	.	.	.	.	.	.
Cc1ccc(Nc2oc(C)nc2C#N)cc1	.	.	.	.	.	.
Cc1ccc(C(=O)Nc2nnc(-c3ccco3)o2)cc1C	.	.	51	.	.	.
O=C(COc1ccc(Cl)cc1)Nc1cc(S(=O)(=O)N2CCCCC2)ccc1N1CCCCC1	.	.	.	.	.	.
COc1ccc(/C=C2/SC(=S)N(CCC(=O)N3CCN(C)CC3)C2=O)cc1	.	.	.	.	.	.
O=C(Nc1ccc(N2CCN(c3ccccc3)CC2)c(F)c1)C1CC1	.	.	58.2	.	.	.
COc1ccc(CN2CCSCC2)cc1C	.	.	.	69	.	.
COc1ccccc1-c1nnc(Nc2nc3c(OC)cccc3s2)o1	.	.	53	.	.	.
CC1(C)CC(=O)C2=C(C1)OC(/N=C/N1CCCC1)=C(C#N)C2c1ccccc1 (stereo not given)	.	.	103.5	.	.	.
C=CCN1C(=O)S/C(=C/c2ccc(Sc3nc4ccccc4[nH]3)o2)C1=O	.	.	.	.	.	.
CN(C)c1ccc(C#Cc2ccc3cc(CCO)oc(=O)c3c2)cc1	.	/	.	.	.	+
O=C(NCc1ccccc1)c1ccc(NS(=O)(=O)c2cccs2)cc1	.	/	.	.	.	.
O=C(c1ccc([N+](=O)[O-])s1)N1CCCc2ccccc21	.	.	.	.	.	.
CNc1c2cccc(C)c2nc2c(C(=O)NCCN(C)C)cccc12	.	/	.	54	.	.
Cn1c(SCc2ccc(C(C)(C)C)cc2)nnc1C1COc2ccccc2O1 (stereo not given)	.	.	.	.	.	.
CCOc1ccc(C(=O)Nc2ccc(N3CCN(C(=O)c4ccco4)CC3)cc2)cc1Br	44	/	.	.	.	.
CCOc1ccc(S(=O)(=O)n2nnc3ccccc32)cc1C	/	.	.	.	/	/
Cc1ccc(Cn2c(SCC(=O)NCC3CCCO3)nc3ccsc3c2=O)cc1 (stereo not given)	.	.	54	.	.	.
O=C(c1ccc([N+](=O)[O-])cc1)N(Cc1ccc(Br)cc1)N1C(=O)CCCC1=O	.	.	.	59	.	.
O=C(Nc1csc([N+](=O)[O-])c1)Nc1ccccc1Cl	.	.	.	.	.	.
SMILES	CSN deneddyl inh	TPT1 inhibitor	CRFBP-R2 block	CRFR2-BP ag	HNF4A DNA FP	Rpn11 block
CC(C)(C)c1ccc(C(=O)NNc2cc(N3CCOCC3)nc(N3CCOCC3)n2)cc1	.	.	.	.	.	.
Cc1ccccc1Nc1nc(N)nc(COC(=O)CCS(=O)(=O)c2ccc(Cl)cc2)n1	.	/	.	.	.	.
CCOC(=O)C1=C(C)N=c2s/c(=C/c3ccccc3)c(=O)n2C1c1ccc(OC)c(OC)c1 (stereo not given)	.	.	.	.	.	.
CC(=O)NCc1ccc(C(=O)O)cc1	.	.	86	.	.	.
CCCCNC(=O)c1sc(=S)n2c1[nH]c(=O)c1ccccc12	.	.	55	50	.	.
COc1ccc(C(=O)NCC(=O)N2CCN(C(=O)c3ccco3)CC2)cc1	.	.	.	316	.	.
CC1(c2ccc(OC(F)F)cc2)NC(=O)N(CC(=O)Nc2cccnc2Cl)C1=O (stereo not given)	.	.	.	96	.	.
COc1cccc(C(=O)NNc2c3ccccc3nc3ccccc23)c1	.	.	.	.	.	.
Cc1ccc(S(=O)(=O)N2CCN(C3CC(=O)N(CCc4ccccc4)C3=O)CC2)cc1C (stereo not given)	.	.	.	.	61	.
Cc1n[nH]c(=S)n1/N=C/c1ccccc1OCc1ccc(Cl)cc1	.	.	.	.	51	.
CS(=O)(=O)N1CCc2cc(S(=O)(=O)N3CCN(Cc4ccc5c(c4)OCO5)CC3)ccc21	.	.	56.6	.	.	.
Cc1nnc(-c2cccc(Br)c2)c2cn(-c3ccc(Br)cc3)nc12	.	.	.	.	63.3	.
O=c1cc(-c2ccccc2Cl)oc2c(NS(=O)(=O)c3cc(Cl)cc(Cl)c3O)ccc(O)c12	47	.	.	81	.	.
CN1/C(=C/C=C(C#N)C#N)C(C)(C)c2ccccc21	.	.	.	.	.	.
CCn1c(SCC(=O)N/N=C/c2ccc(C)o2)nnc1-c1ccc(C)cc1	.	.	.	.	.	.
